Here are results for 14 compounds from PubChem BioAssay.

Experiment [1] is described as follows: Her2 expression decrease, cell viability multiplex – SKBR3 breast tumor cells, AlphaScreen, ATP viability, primary screen (AID 461;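 active = Her2 level under about 52% in both replicate screens, with viability over 70% of control, limit read from the data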;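 as to Her2 level: lower value means less Her2 protein in the cells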;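 as to viability: percent of carrier control wells set as 100% viability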). Conditions: SKBR3 Her2 protein level, 18-24 h, measured here: SKBR3 viability, ATP luminescence, at 10 µM. (Bead proximity is the source of the signal in Alpha formats.)
Experiment [2] has as its target Receptor tyrosine-protein kinase erbB-2 (Homo sapiens) (UniProt P04626). Described as above. The settings on record: 18-24 h, at 10 µM, stronger effect = lower value.
Experiment [3] is described as follows: reduced viability of SK-BR-3 breast cancer cells – cell-based, 24 h, human, pilot screen (AID 572).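 Also: compound exposure lasted between 18 and 24 h rather than exactly 24 h; 100% = carrier-treated control wells.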 The settings on record: SK-BR-3 viability, CellTiter-Glo luminescence, at 10 µM, stronger effect = lower value. A general note: ATP-based viability assays read luminescence as a measure of living cells.
Experiment [4] in a line: HUVEC growth inhibition – cell-based, human, primary screen (AID 575;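 active = viability at or below 30% in both replicate assays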;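 also: 100% = median of untreated cell wells with 0.1% DMSO on each plate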). Conditions: HUVEC proliferation, CellTiter-Glo luminescence, 72 h; at 10 µM; stronger effect = lower value. The gist of the method: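 Assay system: primary human umbilical vein endothelial cells / Buffer or medium: endothelial basal medium with 2% FBS plus growth supplements / Compound dosing: one dose, 10 µM final, 0.1% DMSO / Timing: 72 h treatment at 37 °C / Signal: CTG luminescence / Benchmarks: 32 DMSO-only cell-control wells (high), 32 MePR drug-control wells (low) per plate / Plate: collagen-coated 384-well format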

The nature of experiment [5]: H69AR cell proliferation blockers – human, duplicate replicates, primary screen (AID 580;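 active = viability at or under a set limit in both replicates, limit being median viability minus 3 SD, cut at about 48% in these data, passing the limit was not always enough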;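 also: 100% = mean luminescence of untreated wells and 0% = no signal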). The settings on record: H69AR lung tumor cells viability, ATP luminescence, 72 h; at 10 µM; stronger effect = lower value.
Experiment [6] in a line: MRP1 drug-resistance reversers in H69AR cells – cell-based, doxorubicin co-treatment, pilot screen (AID 601;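 active = viability loss from added drug above about 55%, and viability with drug at most 40%, in both replicates, limit read from the data, passing the limit was not always enough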). Conditions: CellTiter-Glo, 72 h, at 10 µM; for differential viability (reversal): stronger effect = higher value.
Experiment [7] in a line: yeast transport mutant growth inhibition pilot in 384-well plates, post-Golgi transport modulator project (AID 636; in the data active = inhibition above about 31%). The settings on record: absorbance 615 nm, about 18 h, stronger effect = higher value.
The nature of experiment [8]: growth suppression of yeast trafficking mutant, preliminary HTS, modulators of trafficking downstream of Golgi apparatus project, 1536-format plate, OD 615 nm (AID 637; in the data active = inhibition above about 30%). The settings on record: yeast transport mutant growth, absorbance 615 nm, 18 h; stronger effect = higher value.
Setting [9] is: H69AR cells + 2 uM doxorubicin, measured here: viability with 2 uM doxorubicin, stronger effect = lower value.
Where [10] appears, read: H69AR cells, compound alone cytotoxicity.

Calls of active or inactive are those of the source.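 The calls were made as follows, unless noted: active = viability at or below 10% of carrier control in both of two separate runs; inconclusive = viability at or below 10% in only one of the two runs; inactive = the rest.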

Usually viability stands for a read-out of living cells in per cent, often relative to untreated cells. As a reminder, the inhibition is the relative decrease from the control value, in per cent.

Sequence of Receptor tyrosine-protein kinase erbB-2 (Homo sapiens) (P04626 whole entry, looked up): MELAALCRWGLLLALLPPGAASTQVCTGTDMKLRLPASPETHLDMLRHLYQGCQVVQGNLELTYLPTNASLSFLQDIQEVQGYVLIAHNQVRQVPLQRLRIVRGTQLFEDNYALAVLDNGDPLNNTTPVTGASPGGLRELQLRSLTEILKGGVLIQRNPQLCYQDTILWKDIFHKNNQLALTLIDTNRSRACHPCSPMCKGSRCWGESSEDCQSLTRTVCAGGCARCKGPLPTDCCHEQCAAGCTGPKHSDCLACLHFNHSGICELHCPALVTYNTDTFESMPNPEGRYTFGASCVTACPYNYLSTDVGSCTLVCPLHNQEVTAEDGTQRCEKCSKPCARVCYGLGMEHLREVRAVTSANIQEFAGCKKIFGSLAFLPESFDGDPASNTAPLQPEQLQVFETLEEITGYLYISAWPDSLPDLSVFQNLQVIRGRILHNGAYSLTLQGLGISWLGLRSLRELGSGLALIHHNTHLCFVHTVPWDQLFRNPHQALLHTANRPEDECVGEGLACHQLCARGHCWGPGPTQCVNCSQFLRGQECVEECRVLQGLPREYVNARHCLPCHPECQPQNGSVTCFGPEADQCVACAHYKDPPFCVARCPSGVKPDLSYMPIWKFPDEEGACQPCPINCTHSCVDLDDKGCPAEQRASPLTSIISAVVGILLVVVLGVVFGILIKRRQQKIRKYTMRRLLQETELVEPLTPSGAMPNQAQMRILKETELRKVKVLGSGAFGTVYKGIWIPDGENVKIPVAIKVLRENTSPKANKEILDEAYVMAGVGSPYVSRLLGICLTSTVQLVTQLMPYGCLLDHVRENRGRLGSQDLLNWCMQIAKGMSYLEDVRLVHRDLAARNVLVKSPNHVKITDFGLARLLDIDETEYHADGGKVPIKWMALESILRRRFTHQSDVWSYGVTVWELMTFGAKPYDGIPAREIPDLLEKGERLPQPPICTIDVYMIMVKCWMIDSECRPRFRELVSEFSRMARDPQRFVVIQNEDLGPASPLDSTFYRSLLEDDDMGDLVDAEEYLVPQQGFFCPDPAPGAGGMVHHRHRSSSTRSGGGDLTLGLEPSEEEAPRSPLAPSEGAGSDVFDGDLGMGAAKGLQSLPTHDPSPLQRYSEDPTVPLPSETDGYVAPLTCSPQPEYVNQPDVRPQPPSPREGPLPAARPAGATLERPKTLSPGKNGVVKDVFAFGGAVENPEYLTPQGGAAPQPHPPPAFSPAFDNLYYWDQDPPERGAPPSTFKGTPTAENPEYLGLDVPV

As to `CCc1nc(C)c(-c2ccccc2)c(=O)[nH]1`, the viability in experiment [1] was 102%; in experiment [3], 102% (inactive); in experiment [4], 81.8% (inactive); in experiment [5], 113% (inactive); in experiment [6] (setting [9]), 87.2%; in experiment [6] (setting [10]), 113%. In addition, the Her2 level in experiment [2] is 120% (inactive). The differential viability (reversal) in experiment [6] (H69AR cells + 2 uM doxorubicin) is 25.6% (inactive). For the same compound, the inhibition is -3.2% (inactive) in experiment [7] and -8.39% (inactive) in experiment [8].
For `CC1(C(=O)CSc2nc3ccccc3s2)CCC(=O)O1` (stereo not given), the viability was 107% in experiment [1]; 107% (inactive) in experiment [3]; 73.2% (inactive) in experiment [4]; 90.1% (inactive) in experiment [5]; 87% in experiment [6] (setting [9]); 90.1% in experiment [6] (setting [10]). Further, in experiment [2], the Her2 level is 89% (inactive). The differential viability (reversal) in experiment [6] (H69AR cells + 2 uM doxorubicin) is 3.12% (inactive). Further, the inhibition in experiment [7] is -7.4% (inactive); in experiment [8] it was -3.17% (inactive).
For `Cc1cc(C(=O)Nc2ccccc2C#N)n(-c2ccccc2)n1`, the viability in experiment [1] is 97.5%; in experiment [3], 97.5% (inactive); in experiment [4], 92.8% (inactive); in experiment [5], 93.9% (inactive); in experiment [6] (setting [9]), 97%; in experiment [6] (setting [10]), 93.9%. In addition, the Her2 level in experiment [2] is 100% (inactive). In addition, the differential viability (reversal) in experiment [6] (H69AR cells + 2 uM doxorubicin) was -3.06% (inactive). Besides, the results for the inhibition in experiment [7] and in experiment [8] were 2.93% (inactive) and 0% (inactive), respectively.
Take `COc1ccccc1-c1nnc2sc(-c3ccc(N(C)C)cc3)nn12`: the viability in experiment [1] was 79.5%; in experiment [3], 79.5% (inactive); in experiment [4] it was 34.5% (inactive); in experiment [5] it was 23.9% (active); in experiment [6] (setting [9]), 39.1%; in experiment [6] (setting [10]), 23.9%. In addition, the Her2 level in experiment [2] was 64% (inactive). Further, the differential viability (reversal) in experiment [6] (H69AR cells + 2 uM doxorubicin) was -15.2% (inactive). In addition, the inhibition in experiment [7] was -1.05% (inactive); in experiment [8], 1.09% (inactive).
On to `Cc1onc(-c2c(Cl)cccc2Cl)c1C(N)=O`, for which the viability in experiment [1] is 103%; in experiment [3], 103% (inactive); in experiment [4], 100% (inactive); in experiment [5], 106% (inactive); in experiment [6] (setting [9]), 92.5%; in experiment [6] (setting [10]), 106%. The Her2 level in experiment [2] is 116% (inactive). Moreover, the differential viability (reversal) in experiment [6] (H69AR cells + 2 uM doxorubicin) was 13.6% (inactive). For the same compound, the inhibition was -2.03% (inactive) in experiment [7] and -5.08% (inactive) in experiment [8].
As for `O=C(OCC(=O)N1CCC(Cc2ccccc2)CC1)c1ccc[nH]c1=O`, the viability in experiment [1] is 80.5%; in experiment [3], 80.5% (inactive); in experiment [4] it was 117% (inactive); in experiment [5], 92.6% (inactive); in experiment [6] (setting [9]), 90.4%; in experiment [6] (setting [10]), 92.6%. In experiment [2], the Her2 level was 102% (inactive). Also, the differential viability (reversal) in experiment [6] (H69AR cells + 2 uM doxorubicin) is 2.25% (inactive). Besides, the results for the inhibition in experiment [7] and in experiment [8] were 0.13% (inactive) and -12.3% (inactive), respectively.
As to `COc1ccc(C2=NOC(C(=O)NCCCN3CCOCC3)C2)cc1` (stereo not given), the viability was 109% in experiment [1]; 109% (inactive) in experiment [3]; 116% (inactive) in experiment [4]; 87.3% (inactive) in experiment [5]; 86.2% in experiment [6] (setting [9]); 87.3% in experiment [6] (setting [10]). In addition, the Her2 level in experiment [2] is 100% (inactive). Also, in experiment [6] (H69AR cells + 2 uM doxorubicin), the differential viability (reversal) was 1.06% (inactive). For the same compound, the inhibition in experiment [7] was -6.71% (inactive); in experiment [8], 9.34% (inactive).
On to `O=C(Nc1cccc(C(=O)N2CCOCC2)c1)c1cccnc1`, for which the viability is 99.5% in experiment [1]; 99.5% (inactive) in experiment [3]; 91% (inactive) in experiment [4]; 91.2% (inactive) in experiment [5]; 100% in experiment [6] (setting [9]); 91.2% in experiment [6] (setting [10]). Also, the Her2 level in experiment [2] is 118% (inactive). In experiment [6] (H69AR cells + 2 uM doxorubicin), the differential viability (reversal) is -9.23% (inactive). Besides, the inhibition was -6.18% (inactive) in experiment [7] and -3.11% (inactive) in experiment [8].
On to `COCCN1CCN(c2c(C)c(C)nc3cc(-c4cccc(OC)c4)nn23)CC1`, for which the viability in experiment [1] was 100%; in experiment [3] it was 100% (inactive); in experiment [4] it was 91.1% (inactive); in experiment [5] it was 95.4% (inactive); in experiment [6] (setting [9]), 82.7%; in experiment [6] (setting [10]), 95.4%. The Her2 level in experiment [2] was 83.5% (inactive). In experiment [6] (H69AR cells + 2 uM doxorubicin), the differential viability (reversal) is 12.7% (inactive). For the same compound, the inhibition in experiment [7] is -5.45% (inactive); in experiment [8], -1.43% (inactive).
For the compound `O=C(NCC(c1cccnc1)N1CCN(c2ccc(F)cc2)CC1)c1ccc(F)cc1` (stereo not given), the viability in experiment [1] was 90%; in experiment [3] it was 90% (inactive); in experiment [4], 103% (inactive); in experiment [5] it was 92.7% (inactive); in experiment [6] (setting [9]) it was 91%; in experiment [6] (setting [10]), 92.7%. Besides, in experiment [2], the Her2 level was 86.5% (inactive). Moreover, the differential viability (reversal) in experiment [6] (H69AR cells + 2 uM doxorubicin) is 1.7% (inactive). Moreover, the inhibition in experiment [7] was -3.11% (inactive); in experiment [8] it was 8.25% (inactive).
As for `COc1ccccc1N1CC(C(=O)Nc2cccc(C(=O)O)c2)CC1=O` (stereo not given), the viability in experiment [1] is 98%; in experiment [3] it was 98% (inactive); in experiment [4], 95.4% (inactive); in experiment [5] it was 94.1% (inactive); in experiment [6] (setting [9]), 99.6%; in experiment [6] (setting [10]) it was 94.1%. Further, the Her2 level in experiment [2] was 103% (inactive). Moreover, the differential viability (reversal) in experiment [6] (H69AR cells + 2 uM doxorubicin) is -5.46% (inactive). The inhibition in experiment [7] was 3.07% (inactive); in experiment [8] it was -7.58% (inactive).
As for `CC1CCN(C(=O)CCNS(=O)(=O)c2ccccc2)CC1`, the viability in experiment [1] is 110%; in experiment [3], 110% (inactive); in experiment [4] it was 96.7% (inactive); in experiment [5], 92.8% (inactive); in experiment [6] (setting [9]), 92%; in experiment [6] (setting [10]), 92.8%. In addition, in experiment [2], the Her2 level was 118% (inactive). In addition, the differential viability (reversal) in experiment [6] (H69AR cells + 2 uM doxorubicin) is 0.83% (inactive). The results for the inhibition in experiment [7] and in experiment [8] were -3.9% (inactive) and -2.06% (inactive), respectively.
As for `Cn1cnc(S(=O)(=O)Nc2ccc(C(F)(F)F)cc2)c1`, the viability in experiment [1] was 86%; in experiment [3] it was 86% (inactive); in experiment [4] it was 105% (inactive); in experiment [5], 91.7% (inactive); in experiment [6] (setting [9]) it was 85.4%; in experiment [6] (setting [10]), 91.7%. In experiment [2], the Her2 level was 98.5% (inactive). For the same compound, the differential viability (reversal) in experiment [6] (H69AR cells + 2 uM doxorubicin) was 6.29% (inactive). In addition, the inhibition is 1.41% (inactive) in experiment [7] and -11.7% (inactive) in experiment [8].
Consider `COc1ccc(C(=O)NCCn2ccc3ccccc32)cc1`, for which the viability in experiment [1] is 126%; in experiment [3], 126% (inactive); in experiment [4], 111% (inactive); in experiment [5] it was 92.5% (inactive); in experiment [6] (setting [9]) it was 84%; in experiment [6] (setting [10]), 92.5%. For the same compound, the Her2 level in experiment [2] was 97% (inactive). The differential viability (reversal) in experiment [6] (H69AR cells + 2 uM doxorubicin) is 8.59% (inactive). Moreover, the inhibition in experiment [7] is -5.6% (inactive); in experiment [8], 0.16% (inactive).
